Measured values gathered from unrelated publications.
Each line is one published result; the experiments were not run side by side.
Target: 5-hydroxytryptamine receptor 2A (HTR2A, Homo sapiens, UniProt P28223)

Structure (SMILES)	effect on	action	method	notes	endpoint	value
COc1cc2c3c(c1OC)-c1ccccc1CC3NCC2 (centres unmarked)	ligand displacement		radioligand	cell membranes	Ki	925 nM
C[C@H](N)Cn1ccc2cc(F)c(Cl)cc21	ligand displacement		radioligand	cell membranes	Ki	13.1 nM
CN(C)[C@@H]1Cc2ccccc2[C@@H](c2ccccc2)C1 (relative stereo)	inositol phosphate	antagonist			Kb	460 nM
Cc1[nH]c2ccccc2c1CCN	ligand displacement		radioligand		Ki	7770 nM
CC[C@H](C)[C@H](NC(=O)[C@H](CCCNC(=N)N)NC(=O)[C@H](CC(C)C)NC(=O)[C@@H](N)Cc1ccccc1)C(=O)N[C@@H](CCCNC(=N)N)C(=O)N1CCC[C@H]1C(=O)N[C@@H](CCCCN)C(=O)O	cell-free assay		radioligand		Ki	> 10000 nM
COc1cc2c3c(c1OC)-c1cc4c(cc1CC3N(C)CC2)OCO4 (centres unmarked)	calcium signal	antagonist			Kb	830 nM
Cc1nc2n(c(=O)c1CCN(C)CCc1c[nH]c3cc(F)ccc13)CCCC2	ligand displacement		radioligand	cell membranes	Ki	25.8 nM
COc1cc2c3c(c1OC)-c1ccccc1C[C@H]3N(C)CC2	ligand displacement		radioligand	cell membranes	Ki	150 nM
CN(C)CCc1c[nH]c2ccccc12	cell-free assay				Ki	1510 nM
c1ccc2c(C3CCNCC3)noc2c1	ligand displacement		radioligand	cell membranes	Ki	271 nM
NCCc1c[nH]c2ccc(F)cc12	ligand displacement		radioligand		Ki	3910 nM
CCCCCNC(=N)N/N=C/c1c[nH]c2ccc(OC)cc12	cell-free assay				IC50	127 nM
OC(c1ccc(F)cc1)C(F)(F)CCN1CCC(O)(c2ccc(Cl)cc2)CC1 (racemic)	cell-free assay		radioligand		Ki	1010 nM
COc1ccccc1N1CCN(CCN(C(=O)C2CCCCC2)c2ccccn2)CC1	ligand displacement		radioligand	cell membranes	Ki	331 nM
